Values joined by “and” are separate entries in the source; they are usually repeats but may differ in a detail not shown here. Identical values can stand only once.
System: Fibroblast
Assay: Multiplex assay against human fibroblast
Assay type: toxicity, cell-based
In short: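 At seeding, live cells were stained with Hoechst33342, BioTracker Green Microtubule Cytoskeleton Dye, MitoTracker Red and Annexin V Alexa Fluor 680. After compound addition they were imaged on a CQ1 microscope at 37°C and 5% CO2, and CellPathfinder machine-learning gating sorted them into Hoechst high-intensity objects or normal cells, with normal cells further split into healthy, pyknosed or fragmented nuclei and pyknosed cells into mitotic or apoptotic. Tubulin, mitochondrial-mass and membrane-permeability phenotypes are given as per cents of cells with healthy nuclei.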

[1] = 12 h, 1 µM, compound concentration 1 uM
[2] = 12 h, 10 µM, compound concentration 10 uM
[3] = 24 h, 1 µM, compound concentration 1 uM
[4] = 24 h, 10 µM, compound concentration 10 uM
[5] = 48 h, 1 µM, compound concentration 1 uM
[6] = 48 h, 10 µM, compound concentration 10 uM

## Cc1cc(-c2ccc3c(c2)CC[C@H]3N2CC3(CCN(C(=O)Cc4cn5cc(C)sc5n4)CC3)C2)ncn1 [PF-5190457]
[1]
  Population Apoptotic (%): 29% and 30%
  Population Fragmented Nuclei (%): 16% and 18%
  Population Healthy Nuclei (%): 71% and 46%
  Population Hoechst High Intensity Objects (%): 4%
  Population Membrane Permeable-Phenotype (%): 1% and 9%
  Population Mitochondria Different-Phenotype (%): 5% and 0%
  Population Mitotic Cells (%): 70%
  Population Normal (%): 96% and 95%
  Population Tubulin-Different-Phenotype (%): 24% and 48%
  Total Cell Count: 150 and 121
[2]
  Population Apoptotic (%): 36% and 45%
  Population Fragmented Nuclei (%): 17% and 20%
  Population Healthy Nuclei (%): 63% and 55%
  Population Hoechst High Intensity Objects (%): 4% and 1%
  Population Membrane Permeable-Phenotype (%): 1% and 6%
  Population Mitochondria Different-Phenotype (%): 5% and 4%
  Population Mitotic Cells (%): 63% and 54%
  Population Normal (%): 95% and 98%
  Population Pyknosed Nuclei (%): 18% and 24%
  Population Tubulin-Different-Phenotype (%): 38% and 56%
  Total Cell Count: 186 and 138
[3]
  Population Fragmented Nuclei (%): 19% and 23%
  Population Healthy Nuclei (%): 72% and 43%
  Population Hoechst High Intensity Objects (%): 2% and 3%
  Population Membrane Permeable-Phenotype (%): 1% and 5%
  Population Mitochondria Different-Phenotype (%): 4% and 5%
  Population Mitotic Cells (%): 45% and 84%
  Population Normal (%): 97% and 96%
  Population Tubulin-Different-Phenotype (%): 26% and 54%
  Total Cell Count: 141 and 126
[4]
  Population Apoptotic (%): 44% and 53%
  Population Fragmented Nuclei (%): 19% and 25%
  Population Healthy Nuclei (%): 64% and 49%
  Population Hoechst High Intensity Objects (%): 3% and 5%
  Population Membrane Permeable-Phenotype (%): 0% and 1%
  Population Mitochondria Different-Phenotype (%): 6% and 7%
  Population Mitotic Cells (%): 55% and 46%
  Population Normal (%): 96% and 94%
  Population Pyknosed Nuclei (%): 16% and 25%
  Population Tubulin-Different-Phenotype (%): 37% and 60%
  Total Cell Count: 180 and 134
[5]
  Population Apoptotic (%): 78% and 34%
  Population Fragmented Nuclei (%): 30% and 32%
  Population Healthy Nuclei (%): 59% and 47%
  Population Hoechst High Intensity Objects (%): 6% and 2%
  Population Mitochondria Different-Phenotype (%): 2% and 6%
  Population Normal (%): 93% and 97%
  Population Pyknosed Nuclei (%): 9% and 20%
  Population Tubulin-Different-Phenotype (%): 23% and 68%
  Total Cell Count: 157 and 132
[6]
  Population Apoptotic (%): 63% and 62%
  Population Fragmented Nuclei (%): 22% and 30%
  Population Healthy Nuclei (%): 66% and 51%
  Population Hoechst High Intensity Objects (%): 6% and 1%
  Population Membrane Permeable-Phenotype (%): 0% and 5%
  Population Mitochondria Different-Phenotype (%): 12% and 14%
  Population Mitotic Cells (%): 36% and 37%
  Population Normal (%): 93% and 98%
  Population Pyknosed Nuclei (%): 10% and 18%
  Population Tubulin-Different-Phenotype (%): 37% and 64%
  Total Cell Count: 192 and 135

## CC(C)COc1ccc(CNC(=O)N(Cc2ccc(F)cc2)C2CCN(C)CC2)cc1 [PIMAVANSERIN]
[1]
  Population Apoptotic (%): 65% and 61%
  Population Fragmented Nuclei (%): 24% and 40%
  Population Healthy Nuclei (%): 62% and 42%
  Population Hoechst High Intensity Objects (%): 0% and 1%
  Population Membrane Permeable-Phenotype (%): 0% and 7%
  Population Mitochondria Different-Phenotype (%): 12% and 4%
  Population Mitotic Cells (%): 34% and 38%
  Population Normal (%): 100% and 98%
  Population Pyknosed Nuclei (%): 12% and 16%
  Population Tubulin-Different-Phenotype (%): 35% and 82%
  Total Cell Count: 179 and 160
[2]
  Population Apoptotic (%): 56% and 51%
  Population Fragmented Nuclei (%): 18% and 31%
  Population Healthy Nuclei (%): 65% and 42%
  Population Hoechst High Intensity Objects (%): 1% and 4%
  Population Membrane Permeable-Phenotype (%): 0% and 2%
  Population Mitochondria Different-Phenotype (%): 42% and 32%
  Population Mitotic Cells (%): 43% and 48%
  Population Normal (%): 98% and 95%
  Population Pyknosed Nuclei (%): 16% and 26%
  Population Tubulin-Different-Phenotype (%): 93% and 81%
  Total Cell Count: 185
[3]
  Population Apoptotic (%): 60% and 52%
  Population Fragmented Nuclei (%): 21% and 39%
  Population Healthy Nuclei (%): 65% and 46%
  Population Hoechst High Intensity Objects (%): 2%
  Population Membrane Permeable-Phenotype (%): 1% and 4%
  Population Mitochondria Different-Phenotype (%): 5% and 9%
  Population Mitotic Cells (%): 39% and 47%
  Population Normal (%): 97%
  Population Pyknosed Nuclei (%): 12% and 13%
  Population Tubulin-Different-Phenotype (%): 47% and 76%
  Total Cell Count: 186 and 157
[4]
  Population Apoptotic (%): 83% and 69%
  Population Fragmented Nuclei (%): 13% and 27%
  Population Healthy Nuclei (%): 67% and 50%
  Population Hoechst High Intensity Objects (%): 4% and 8%
  Population Membrane Permeable-Phenotype (%): 0% and 3%
  Population Mitochondria Different-Phenotype (%): 41% and 38%
  Population Mitotic Cells (%): 16% and 30%
  Population Normal (%): 95% and 91%
  Population Pyknosed Nuclei (%): 18% and 21%
  Population Tubulin-Different-Phenotype (%): 92% and 96%
  Total Cell Count: 170 and 167
[5]
  Population Apoptotic (%): 88% and 52%
  Population Fragmented Nuclei (%): 27% and 44%
  Population Healthy Nuclei (%): 62% and 44%
  Population Hoechst High Intensity Objects (%): 3% and 5%
  Population Membrane Permeable-Phenotype (%): 1% and 4%
  Population Mitochondria Different-Phenotype (%): 3% and 12%
  Population Normal (%): 96% and 94%
  Population Pyknosed Nuclei (%): 9% and 10%
  Population Tubulin-Different-Phenotype (%): 45% and 64%
  Total Cell Count: 204 and 167
[6]
  Population Apoptotic (%): 92% and 75%
  Population Fragmented Nuclei (%): 15% and 30%
  Population Healthy Nuclei (%): 67% and 53%
  Population Hoechst High Intensity Objects (%): 12% and 6%
  Population Membrane Permeable-Phenotype (%): 0% and 3%
  Population Mitochondria Different-Phenotype (%): 44% and 41%
  Population Normal (%): 87% and 93%
  Population Pyknosed Nuclei (%): 17% and 16%
  Population Tubulin-Different-Phenotype (%): 91% and 92%
  Total Cell Count: 163 and 159

From ChEMBL document CHEMBL5724801, “EUbOPEN Chemogenomics Library - Multiplex” (2024)
